In ChEMBL document CHEMBL2396521, “Development and characterization of glutamyl-protected N-hydroxyguanidines as reno-active nitric oxide donor drugs with therapeutic potential in acute renal failure” (J Med Chem, 2013):
Each block holds one compound with its values, some of them ahead of it. Activity calls are given as the source filed them. The calls are words filed in the database; no cut-off is given here.

Tests used:
Aorta [1] = assay: Vasodilatory activity in Wistar rat endothelium-intact aorta assessed as reversibility of reduction of acetylcholine-induced vasoconstriction in presence of ODQ; assay type: functional; parameters: concentration or dose not given beside the values
Aorta [2] = assay: Vasodilatory activity in Wistar rat endothelium-intact aorta assessed as reduction of acetylcholine-induced vasoconstriction; assay type: functional, tissue-based
Outline: (§1)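 Male Wistar rat aortic rings (~3 mm) in a myograph at 37 °C in oxygenated Krebs, stretched to 15 mN, with maximal contraction set by 60 mM KCl and endothelium checked with ACh. Precontracted rings received NHG as a single 100 μM dose or cumulatively at 1−100 μM. Parallel rings were exposed before and during dosing to L-NAME 200 μM, L-Arg 100 μM, Hb 10 μM or ODQ 50 μM.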

Kidney [3] = assay: Prodrug activation in Wistar rat kidney homogenates assessed as formation of N-(4-Phenylethyl)-N'-hydroxyguanidine Hydrochloride at 1 to 100 uM; assay type: tissue-based; settings: tissue homogenate, TDE = time-dependent effect
Outline: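 Prodrug at 1, 10 or 100 μM was incubated with freshly pooled (n = 3) male Wistar rat kidney homogenate. Samples were taken every 15 min over 45 min, and the parent NHG was quantified by positive-ion LC-MS/MS on a C18 column with 0.1% formic acid in 95% water/5% acetonitrile. Total protein was determined by Lowry assay.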

Kidney [4] = assay: Prodrug activation in Wistar rat kidney homogenates assessed as formation of N-(4-Phenylethyl)-N'-hydroxyguanidine Hydrochloride after 10 to 40 mins; assay type: tissue-based; settings: tissue homogenate
Kidney [5] = assay: Vasodilatory activity in Wistar rat isolated perfused rat kidney model in presence of gamma-glutamyl transpeptidase; assay type: functional, tissue-based
Outline: (§2)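 Isolated perfused kidney from a pentobarbital-anaesthetized (i.p.) male Wistar rat, perfused at 10 mL/min with perfusion pressure read via a side-port transducer. After 20 min equilibration, pressure was raised to 120−140 mmHg with phenylephrine (0.3 μM increments). Compound was added cumulatively to the perfusate (1 μM to 1 mM).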

Aorta [6] = assay: Vasodilatory activity in Wistar rat endothelium-intact aorta assessed as reduction of acetylcholine-induced vasoconstriction at 100 uM in presence of gamma-glutamyl transpeptidase; assay type: functional
Outline: (§3)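 Aortic ring myograph (rat, 37 °C, Krebs, precontracted). The glutamyl prodrug at 10 mM was preincubated with γ-GT (100 mU/5 mM gly-gly) for 1 h at 37 °C before addition to the bath at 100 μM. Hemoglobin (10 μM), where present, was used as NO scavenger.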

Aorta [7] = assay: Vasodilatory activity in Wistar rat endothelium-intact aorta assessed as reduction of acetylcholine-induced vasoconstriction at 100 uM; assay type: functional, tissue-based; outline: as §1
Rattus norvegicus [8] = species on record: Rattus norvegicus; assay: Induction of NOx production in Wistar rat renal medullar homogenates at 100 uM after 1 hr by Griess test in presence of L-NAME; assay type: functional, tissue-based; settings: Renal medulla
Outline: (§4)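 Crude homogenates of liver, renal cortex or renal medulla from freshly killed adult male Wistar rats, prepared in ice-cold HBSS with 1% Triton X. NHG at 100 μM was incubated for 1 h at 37 °C, with or without L-NAME (200 μM), then spun at 1000g and 4 °C. NOx (nitrite + nitrate) was measured by Griess assay. n = 4−5; paired t-tests.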

Rattus norvegicus [9] = species on record: Rattus norvegicus; assay: Induction of NOx production in Wistar rat renal cortex homogenates at 100 uM after 1 hr by Griess test in presence of L-NAME; assay type: functional, tissue-based; outline: as §4
Liver [10] = assay: Induction of NOx production in Wistar rat liver homogenates at 100 uM after 1 hr by Griess test in presence of L-NAME; assay type: functional, tissue-based; outline: as §4
[11] = Induction of xanthine/xanthine oxidase-mediated NOx production at 100 uM after 1 hr by Griess test in presence of allopurinol; assay type: physicochemical
Outline: (§5)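 Cell-free xanthine/xanthine oxidase (100 μM X / 100 mU XO) was made fresh daily in KPE buffer. NHG at 100 μM was incubated for 1 h at 37 °C, with or without allopurinol (100 μM), then centrifuged at 1000g and 4 °C. NOx was measured by Griess assay. n = 4−5; paired t-tests.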

Rattus norvegicus [12] = species on record: Rattus norvegicus; assay: Induction of NOx production in Wistar rat renal medullar homogenates at 100 uM after 1 hr by Griess test; assay type: functional, tissue-based; settings: Renal medulla; outline: as §4
Rattus norvegicus [13] = species on record: Rattus norvegicus; assay: Induction of NOx production in Wistar rat renal cortex homogenates at 100 uM after 1 hr by Griess test; assay type: functional, tissue-based; outline: as §4
Liver [14] = assay: Induction of NOx production in Wistar rat liver homogenates at 100 uM after 1 hr by Griess test; assay type: functional, tissue-based; outline: as §4
[15] = Induction of xanthine/xanthine oxidase-mediated NOx production at 100 uM after 1 hr by Griess test; assay type: physicochemical; outline: as §5
Aorta [16] = assay: Vasodilatory activity in Wistar rat endothelium-intact aorta assessed as reduction of acetylcholine-induced vasoconstriction at 100 uM in presence of L-NAME; assay type: functional, tissue-based; outline: as §1
Kidney [17] = assay: Vasodilatory activity in Wistar rat isolated perfused rat kidney model at 250 uM in presence of gamma-glutamyl transpeptidase; assay type: functional, tissue-based; outline: as §2
Aorta [18] = assay: Vasodilatory activity in Wistar rat endothelium-intact aorta assessed as reduction of acetylcholine-induced vasoconstriction at 100 uM in presence of L-Arg; assay type: functional, tissue-based; outline: as §1
Aorta [19] = assay: Vasodilatory activity in Wistar rat endothelium-intact aorta assessed as reduction of acetylcholine-induced vasoconstriction at 100 uM in presence of ODQ; assay type: functional, tissue-based; outline: as §1
Aorta [20] = assay: Vasodilatory activity in Wistar rat endothelium-intact aorta assessed as reduction of acetylcholine-induced vasoconstriction at 100 uM in presence of hemoglobin; assay type: functional, tissue-based; outline: as §1
Aorta [21] = assay: Vasodilatory activity in Wistar rat endothelium-intact aorta assessed as reduction of acetylcholine-induced vasoconstriction at 100 uM in presence of gamma-glutamyl transpeptidase and oxyhemoglobin; assay type: functional, tissue-based; outline: as §3
Rattus norvegicus [22] = species on record: Rattus norvegicus; assay: Induction of NOx production in Wistar rat renal medullar homogenates at 100 uM after 1 hr by Griess test in presence of gamma-glutamyl transpeptidase; assay type: functional, tissue-based; settings: Renal medulla
Rattus norvegicus [23] = species on record: Rattus norvegicus; assay: Induction of NOx production in Wistar rat renal cortex homogenates at 100 uM after 1 hr by Griess test in presence of gamma-glutamyl transpeptidase; assay type: functional, tissue-based
Liver [24] = assay: Induction of NOx production in Wistar rat liver homogenates at 100 uM after 1 hr by Griess test in presence of gamma-glutamyl transpeptidase; assay type: functional, tissue-based
[25] = Induction of xanthine/xanthine oxidase-mediated NOx production at 100 uM after 1 hr by Griess test in presence of gamma-glutamyl transpeptidase; assay type: physicochemical

SMILES: N/C(=N\OCc1ccc(NC(=O)CC[C@H](N)C(=O)O)cc1)NCCc1ccccc1
Drug metabolism (Kidney [3]): tde
Drug metabolism (Kidney [4]): Dose-dependent effect
EC50 (Kidney [5]): 50 µM
Activity (Aorta [1]): Active
Activity (Aorta [6]): Active
Activity (Aorta [7]): Active

SMILES: CN(CCCC(=O)O)C(N)=O
pEC50 (Aorta [2]): inactive
Activity (Rattus norvegicus [8]): Active
Activity (Rattus norvegicus [9]): Active
Activity (Liver [10]): Active
Activity [11]: Active
Activity (Rattus norvegicus [12]): 1 µM
Activity (Rattus norvegicus [13]): 1 µM
Activity (Liver [14]): 1 µM
Activity [15]: Not Active

SMILES: CN(CCCC(=O)O)/C(N)=N/O
Activity (Aorta [16]): inactive
Activity (Aorta [7]): Active
Activity (Rattus norvegicus [12]): 1 µM
Activity (Rattus norvegicus [13]): 1 µM
Activity (Liver [14]): 1 µM
Activity [15]: Active

SMILES: N[C@@H](CCC(=O)NCCCC(=O)N/C(=N\OC(=O)CCCNC(=O)CC[C@H](N)C(=O)O)NCCc1ccccc1)C(=O)O
Activity (Kidney [17]): inactive

SMILES: CCCCN/C(N)=N/O.Cl
Activity (Aorta [1]): 100%
EC50 (Aorta [2]): 31.6 µM

SMILES: Cl.N=C(NO)NCc1ccccc1
Activity (Aorta [1]): 37%
EC50 (Aorta [2]): 12.6 µM

SMILES: CN(CCCC(=O)O)c1noc(CC[C@H](N)C(=O)O)n1
Activity (Aorta [6]): inactive
Activity (Aorta [7]): inactive

SMILES: CN(CCCC(=O)O)/C(=N\O)NC(=O)CC[C@H](N)C(=O)O
Activity (Aorta [21]): inactive
Activity (Aorta [6]): 18%
Activity (Aorta [7]): inactive

SMILES: N=C(NO)NCCC[C@H](N)C(=O)O
Activity (Aorta [18]): inactive
Activity (Aorta [19]): inactive
Activity (Aorta [20]): inactive
Activity (Aorta [16]): inactive
Activity (Aorta [7]): Active
Activity (Rattus norvegicus [22]): inactive
Activity (Rattus norvegicus [23]): inactive
Activity (Liver [24]): inactive
Activity [25]: Not Active
Activity (Rattus norvegicus [8]): inactive
Activity (Rattus norvegicus [9]): inactive
Activity (Liver [10]): inactive
Activity [11]: Not Active
Activity (Rattus norvegicus [12]): 5 µM
Activity (Rattus norvegicus [13]): 5 µM
Activity (Liver [14]): 5 µM
Activity [15]: 5 µM

Further lines, with some results ahead:

EC50 (Aorta [2]): 20 µM
SMILES: COc1ccccc1CCN/C(N)=N/O.Cl
Activity (Aorta [1]): 14%

EC50 (Aorta [2]): 15.8 µM
SMILES: Cl.N/C(=N\O)NCCc1ccc(Br)cc1
Activity (Aorta [1]): 34%

EC50 (Aorta [2]): 3.98 µM
SMILES: COc1cccc(CCN/C(N)=N/O)c1.Cl
Activity (Aorta [1]): 9%

EC50 (Aorta [2]): 63.1 µM
SMILES: Cl.N/C(=N\O)NCCc1ccc(F)cc1
Activity (Aorta [1]): 11%

EC50 (Aorta [2]): 12.6 µM
SMILES: Cc1ccc(CCN/C(N)=N/O)cc1.Cl
Activity (Aorta [1]): 35%

EC50 (Aorta [2]): 15.8 µM
SMILES: Cl.N/C(=N\O)NCCCc1ccccc1
Activity (Aorta [1]): 68%

EC50 (Aorta [2]): 631 µM
SMILES: Cl.N/C(=N\O)NCCCCc1ccccc1
Activity (Aorta [1]): 28%

EC50 (Aorta [2]): 100 µM
SMILES: Cl.N/C(=N\O)NCCc1ccc(Cl)cc1
Activity (Aorta [1]): 11%

EC50 (Aorta [2]): 50.1 µM
SMILES: Cl.N/C(=N\O)NCCc1cccc2ccccc12
Activity (Aorta [1]): 1%

EC50 (Aorta [2]): 25.1 µM
SMILES: Cl.N/C(=N\O)NCCc1ccccc1
Activity (Aorta [18]): inactive
Activity (Aorta [19]): inactive
Activity (Aorta [20]): inactive
Activity (Aorta [1]): 75%
Activity (Aorta [16]): inactive

EC50 (Aorta [2]): 50.1 µM
SMILES: COc1ccc(CCN/C(N)=N/O)cc1.Cl
Activity (Aorta [1]): 40%

EC50 (Aorta [2]): 63.1 µM
SMILES: N/C(=N\O)NCCc1ccc(O)cc1
